In PubChem BioAssay:
A number with no mark means an inactive call. Results filed as inconclusive are left out. The source made the active and inactive calls.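 The calls were made as follows, unless noted: active = growth inhibition above 25% in both replicates, a cutoff set 3 SD above the mean; inconclusive = above 25% in only one replicate; inactive = the rest.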

Experiments:
[1] = S. cerevisiae growth inhibition in permissive medium (OD615), pilot counter-assay for S. cerevisiae lifespan shortening project, permissive growth control (AID 705); conditions: OD615, 24 h, at 10 µM, active compounds read high
In short: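 assay system = Saccharomyces cerevisiae strain carrying genetically modified DeaD replicative-lifespan system | technique = absorbance (optical density) at 615 nm | buffer or medium = permissive raffinose/galactose medium | timing = cells pre-grown 4 h, then 24 h compound exposure, 30 °C humidified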

[2] = S. cerevisiae growth inhibition in restrictive medium, OD615, pilot screen, restrictive growth control, yeast lifespan reduction project (AID 706;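 active = growth inhibition above a set limit, 3 SD over mean compound inhibition, in both replicates, cut at about 43% in these data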;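 also: modified DeaD lifespan yeast strain shifted to restrictive glucose medium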); conditions: OD615, 48 h, at 10 µM, active compounds read high
In short: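 System: modified S. cerevisiae. Buffer or medium: CSMM-D glucose medium. Incubation: 4 h pre-growth plus 48 h compound exposure, 30 °C. Detection: absorbance (optical density) measured at 615 nm.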

[3] = doxorubicin toxicity protection in MRP-1 cells – H69AR cells, CellTiter-Glo, duplicate, MRP-1 activator project, pilot screen (AID 807;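 active = viability increase at or above a cutoff of the median across tested compounds plus 3 SD, cut at about 8.5% in these data, passing the limit was not always enough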;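 also: compound pretreatment 18-22 h then 72 h combined with doxorubicin; 0% = doxorubicin alone and 100% = vehicle without doxorubicin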); conditions: H69AR viability with doxorubicin, CellTiter-Glo luminescence; at 10 µM; active compounds read high
[4] = viability of HCT116 without oncogenic beta-catenin – human colon tumor cells, pilot screen (AID 823;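 active = cell viability at or below a set limit in both duplicate runs, the limit being the all-compound median minus 4 SD, cut at about 23% in these data, passing the limit was not always enough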;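 also: 0% = wells killed by 20 µM Hyamine and 100% = untreated DMSO cell wells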); conditions: HCT116 beta-catenin knockout viability, CellTiter-Glo, 60 h; at 10 µM; active compounds read low
[5] = viability of PTEN-null HCT116 cells – cell-based, HCT116 clonal line, CellTiter-Glo, pilot screen (AID 824;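 active = viability at or below 27.92% in each of two runs, the all-compound median minus 4 SD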;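 also: 0% = 20 µM Hyamine control and 100% = vehicle cell control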); conditions: HCT116 PTEN-deleted viability, 60 h, at 10 µM, active compounds read low
[6] = RAM pathway blockade in budding yeast – dse1pr::URA3 reporter, 5-FOA selection, pilot screen (AID 869;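 active = inhibition over a set limit, the all-compound mean plus 3 SD, in both replicate runs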;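 also: 0% = DMSO wells with no growth and 100% = 10 µM 1-NA-PP1 with full growth; RAM network block rescues cells from 5-FOA so hits raise OD615 growth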); conditions: S. cerevisiae dse1pr::URA3 5-FOA growth, OD615, 2 d; at 10 µM; active compounds read high; strain carries analog-sensitive mutant Cbk1 kinase
[7] = RAM signaling pathway blockade in yeast – S. cerevisiae, Pdr1DBD-CYC8 efflux-inhibited sensitized strain, primary screen (AID 1298;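 active = RAM network inhibition above 8.4% in each of two replicates, 3 SD over the compound average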;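 also: 0% = DMSO untreated cells without growth and 100% = 10 µM 1-NA-PP1 full growth; higher means more yeast growth rescued from 5-FOA killing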); conditions: S. cerevisiae cbk1-as DSE1-URA3 strain, 5-FOA growth OD615, 2 d; at 50 µM; active compounds read high

SMILES | growth inhibition [1] [%] | growth inhibition [2] [%] | viability increase [3] [%] | viability [4] | viability [5] | inhibition [6] [%] | RAM network inhibition [7] [%]
O=C1CSC(=O)N1CC(O)COc1ccc(Cl)cc1 (stereo not given) | 0.955 | -20.5 | 3.19 | 102% | 91.9% | 0.995 | 1.1
O=C(Nc1nc2ccccc2n1CCOc1ccc(Cl)cc1)c1ccco1 | 0.61 | -2.21 | -3.5 | 11.8% (active) | 16.8% (active) | 0.745 | 4.7
CCN(CC)S(=O)(=O)c1ccc(C(=O)Nc2nnc(C(C)C)s2)cc1 | -12.7 | -1.79 | 0.3 | 104% | 95% | 1.25 | 4.27
CCn1c(C2CC(=O)N(c3cc(C)cc(C)c3)C2)nc2ccccc21 (stereo not given) | -6.28 | -7 | -4.36 | 87% | 85% | 1.13 | 4.85
Cn1c(=O)oc2cc(S(=O)(=O)NC(Cc3ccccc3)C(=O)N3CCCCC3)ccc21 (stereo not given) | -6.13 | -11.9 | -2.55 | 109% | 98.6% | 2.8 | 2.02
CC1CCCN(c2nc3c(c(=O)[nH]c(=O)n3C)n2CCSc2nc3ccccc3o2)C1 (stereo not given) | -1.52 | -1.66 | -3.56 | 98% | 98.5% | 0.55 | 7.08
O=C(Nc1ccccc1)C1CC(=O)N(C2CCCCC2)C1 (stereo not given) | -8.56 | 7.07 | 1.42 | 105% | 101% | 1.58 | 3.42
CN(CCCNC(=O)Cn1cc2c(n1)CCCC2)C1CCCCC1 | -2.1 | -0.155 | -3.43 | 99.2% | 90.2% | -1.29 | 1.23
CN(C(=O)CSc1nc(N)nn1-c1ccccc1)c1ccccc1 | -7.03 | 4.13 | -0.53 | 104% | 99% | 0.325 | 2.3
Cc1cccc(N2CCN(C(=O)C3CCN(S(=O)(=O)c4cccc5cccnc45)CC3)CC2C)c1 (stereo not given) | -1.53 | -4.12 | -1.38 | 69.9% | 67.1% | 2.65 | 1.04
CCC1CCCCN1C(=O)CSc1nc(N)c(NC(=O)c2ccco2)c(=O)[nH]1 (stereo not given) | 12.5 | 10.7 | -2.48 | 106% | 99% | 2.09 | 2.2
COc1ccc(-c2cc(C(F)(F)F)nc(N3CCN(C)CC3)n2)cc1 | 1.48 | -4.37 | -5.32 | 33.7% | 42.9% | 1.43 | 4.04
CC(C)c1ccc(N(CC(=O)O)S(=O)(=O)c2cccnc2)cc1 | -2 | 8.54 | -1.28 | 93.3% | 98.7% | -0.135 | -1.88
O=C(CCn1c(=O)oc2ccccc21)Nc1cccc(Cl)c1 | -14.4 | -11 | 0.42 | 92.8% | 96.4% | 2.17 | 2.21
COc1ccc(C(c2sc3nc(C)nn3c2O)N2CCC(O)CC2)cc1OC (stereo not given) | 4.24 | 0.32 | -0.06 | 106% | 100% | 1.38 | 5.56
CC(C)Cc1ccc(C#N)c(SCC(N)=O)n1 | -8.16 | -9.82 | -2.54 | 97.2% | 92.1% | 2.18 | 3.19
CN(C)S(=O)(=O)c1ccc2c(c1)c(=O)c(C(=O)N1CCOCC1)cn2C | -8.25 | 2.44 | 0.13 | 103% | 89.4% | 1.79 | -0.67
CC(C)(Oc1ccc(Cl)cc1)C(=O)N1CCN(c2ccccn2)CC1 | -7.41 | 3.08 | -2.47 | 70.7% | 76.1% | 0.32 | -1.34
c1ccc(N2CCN(c3ncnc4c3oc3ccccc34)CC2)cc1 | -16.2 | 9.12 | -0.47 | 96% | 100% | -0.03 | 8.18
COc1ccc2cc(S(=O)(=O)N3CCOCC3)ccc2c1 | -11.2 | -7.81 | -1.77 | 94.4% | 99.2% | 0.075 | 1.03
C=C1CC2C=C(NC(C)=O)CC(C1)C2 (stereo not given) | -18.7 | -12.7 | -0.27 | 98.6% | 95.6% | 1.1 | 4.47
CCOC(=O)C(C)Sc1ncnc2nc[nH]c12 (stereo not given) | -1.5 | -25.9 | -1.35 | 98.8% | 99.2% | 1.11 | 3.25
CCOC(=O)N1CCC(N2C(=O)c3cc(C(=O)NC4CCCCC4)ccc3C2O)CC1 (stereo not given) | -2.13 | -0.895 | -3.03 | 94.5% | 88.1% | 0.045 | 3.81
Cc1nnc(SCCC(C)C)[nH]c1=O | -1.1 | 0.225 | -2.93 | 101% | 99.7% | 0.745 | 3.25
Cc1cc(C)n(CC(=O)n2c3ccccc3c3ccccc32)n1 | 5.86 | -3.37 | -3.82 | 78.2% | 91.7% | 0.155 | -1.18
